In ChEMBL document CHEMBL3779826, “Converting maslinic acid into an effective inhibitor of acylcholinesterases” (Eur J Med Chem, 2015):

Legend:
[1] = biological target: Acetylcholinesterase (Electrophorus electricus) (UniProt O42275); test: Mixed type inhibition of Electrophorus electricus AChE by Lineweaver-Burk plot analysis
Method in brief: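 Ellman kinetics at 30 °C in pH 8.0 Tris-HCl with DTNB. Enzyme plus inhibitor (3 concentrations and a water blank) was preincubated for 20 min, then ATChI was added at 0.9375, 0.625, 0.325 or 0.1875 mM. A415 was read every minute for 30 min, in triplicate. Mode, Ki and Ki' came from Lineweaver-Burk, Dixon and Cornish-Bowden plots.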

Cholinesterase = Cholinesterase (Equus caballus, UniProt P81908); test: Inhibition of equine serum BChE using butyrylthiocholine iodide as substrate preincubated for 20mins before the addition of substrate by Ellman's method; conditions: for Ki: read-out: Ki
Acetylcholinesterase = Acetylcholinesterase (Electrophorus electricus, UniProt O42275); test: Inhibition of Electrophorus electricus AChE using acetylthiocholine iodide as substrate preincubated for 20mins before the addition of substrate by Ellman's method; conditions: for Ki: read-out: Ki
[2] = biological target: Acetylcholinesterase (Electrophorus electricus) (UniProt O42275); test: Inhibition of Electrophorus electricus AChE at 3 uM using acetylthiocholine iodide as substrate preincubated for 20mins before the addition of substrate by Ellman's method
Method in brief: (§1)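 Ellman assay: enzyme in Tris-HCl pH 8.0 with NaN3, plus DTNB (3 mM stock with NaCl and MgCl2), was preincubated with compound at 30 °C for 20 min. Thiocholine substrate was then added and absorbance at 415 nm recorded at 30 °C for 30 min at 1-min intervals, in triplicate. Residual DMSO below 0.5%.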

[3] = biological target: Cholinesterase (Equus caballus) (UniProt P81908); test: Inhibition of equine serum BChE at 3 uM using butyrylthiocholine iodide as substrate preincubated for 20mins before the addition of substrate by Ellman's method; method in brief: as §1
[4] = biological target: Carbonic anhydrase 2 (Bos taurus) (UniProt P00921); test: Inhibition of bovine erythrocte carbonic anhydrase 2 at 3 uM
Candida antarctica [5] = test: Inhibition of Candida antarctica lipase at 3 uM using 4-NA as substrate preincubated for 20 mins before the addition of substrate
Method in brief: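 Candida antarctica lipase in 50 mM Tris-HCl pH 8.0 was preincubated with compound at 37 °C for 20 min. Reaction started with 4-NA ([…] as added). Absorbance at 415 nm was read kinetically at 37 °C for 10 min at 1-min intervals. Relative inhibition was taken as the ratio of linear-range slopes, compound over blank.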

[6] = Cytotoxic activity against mouse NIH/3T3 cells by SRB assay; assay type: cell-based; conditions: NIH3T3
Method in brief: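 Mouse embryonic fibroblasts grown as monolayers in RPMI 1640 with 10% heat-inactivated FBS and penicillin/streptomycin at 37 °C under 5% CO2. Cytotoxicity read by photometric sulforhodamine-B microculture colorimetric assay, reported as IC50.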

[7] = biological target: Cholinesterase (Equus caballus) (UniProt P81908); test: Inhibition of equine serum BChE at 40 uM using butyrylthiocholine iodide as substrate preincubated for 20mins before the addition of substrate by Ellman's method; method in brief: as §1
Candida antarctica [8] = test: Inhibition of Candida antarctica lipase at 40 uM using 4-NA as substrate preincubated for 20 mins before the addition of substrate
Method in brief: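 Candida antarctica lipase (stock 2.003 U/ml) in 50 mM Tris-HCl pH 8.0, preincubated with compound at 37 °C for 20 min. Reaction started with 4-NA; absorbance at 415 nm followed at 37 °C for 10 min at 1 min intervals. Relative inhibition taken as the ratio of linear-range slopes, compound over blank.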

[9] = biological target: Carbonic anhydrase 2 (Bos taurus) (UniProt P00921); test: Inhibition of bovine erythrocte carbonic anhydrase 2 at 40 uM
[10] = biological target: Acetylcholinesterase (Electrophorus electricus) (UniProt O42275); conditions: 40 uM

Acetylcholinesterase (Electrophorus electricus), sequence (O42275 24-633 limits assumed): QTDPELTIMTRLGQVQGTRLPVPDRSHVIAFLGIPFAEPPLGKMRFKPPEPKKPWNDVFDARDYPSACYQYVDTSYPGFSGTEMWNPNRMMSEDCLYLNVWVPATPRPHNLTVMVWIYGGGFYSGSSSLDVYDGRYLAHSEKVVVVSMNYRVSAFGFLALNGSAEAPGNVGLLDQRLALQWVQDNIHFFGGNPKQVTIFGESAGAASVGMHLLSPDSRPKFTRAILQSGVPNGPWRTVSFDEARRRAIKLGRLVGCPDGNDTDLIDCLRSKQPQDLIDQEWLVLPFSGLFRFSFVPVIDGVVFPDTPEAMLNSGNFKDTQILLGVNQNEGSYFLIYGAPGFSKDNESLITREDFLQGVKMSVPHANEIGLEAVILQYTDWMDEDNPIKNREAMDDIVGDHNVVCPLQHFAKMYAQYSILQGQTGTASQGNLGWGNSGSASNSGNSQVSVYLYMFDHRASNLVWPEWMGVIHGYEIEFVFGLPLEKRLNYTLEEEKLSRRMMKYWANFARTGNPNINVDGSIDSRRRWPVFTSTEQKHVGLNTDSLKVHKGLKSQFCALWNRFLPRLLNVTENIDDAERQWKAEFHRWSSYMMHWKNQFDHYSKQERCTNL
Cholinesterase (Equus caballus), sequence (P81908 whole entry): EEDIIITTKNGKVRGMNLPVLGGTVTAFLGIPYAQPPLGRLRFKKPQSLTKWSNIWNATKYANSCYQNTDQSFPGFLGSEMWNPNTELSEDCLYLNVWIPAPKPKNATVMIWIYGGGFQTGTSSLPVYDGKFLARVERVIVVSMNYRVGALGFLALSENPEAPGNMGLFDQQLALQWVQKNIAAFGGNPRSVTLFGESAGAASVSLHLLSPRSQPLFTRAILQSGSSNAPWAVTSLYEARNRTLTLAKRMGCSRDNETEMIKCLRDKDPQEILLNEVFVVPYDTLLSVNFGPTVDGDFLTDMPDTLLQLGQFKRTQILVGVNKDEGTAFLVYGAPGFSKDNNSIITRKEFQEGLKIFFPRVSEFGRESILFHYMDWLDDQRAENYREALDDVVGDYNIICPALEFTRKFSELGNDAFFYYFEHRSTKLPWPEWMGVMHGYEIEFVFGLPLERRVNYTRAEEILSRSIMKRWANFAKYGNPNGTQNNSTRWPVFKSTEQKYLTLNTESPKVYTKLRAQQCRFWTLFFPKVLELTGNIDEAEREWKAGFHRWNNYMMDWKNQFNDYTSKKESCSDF
Cholinesterase, sequence (P81908 whole entry): as above
Acetylcholinesterase, sequence (O42275 whole entry): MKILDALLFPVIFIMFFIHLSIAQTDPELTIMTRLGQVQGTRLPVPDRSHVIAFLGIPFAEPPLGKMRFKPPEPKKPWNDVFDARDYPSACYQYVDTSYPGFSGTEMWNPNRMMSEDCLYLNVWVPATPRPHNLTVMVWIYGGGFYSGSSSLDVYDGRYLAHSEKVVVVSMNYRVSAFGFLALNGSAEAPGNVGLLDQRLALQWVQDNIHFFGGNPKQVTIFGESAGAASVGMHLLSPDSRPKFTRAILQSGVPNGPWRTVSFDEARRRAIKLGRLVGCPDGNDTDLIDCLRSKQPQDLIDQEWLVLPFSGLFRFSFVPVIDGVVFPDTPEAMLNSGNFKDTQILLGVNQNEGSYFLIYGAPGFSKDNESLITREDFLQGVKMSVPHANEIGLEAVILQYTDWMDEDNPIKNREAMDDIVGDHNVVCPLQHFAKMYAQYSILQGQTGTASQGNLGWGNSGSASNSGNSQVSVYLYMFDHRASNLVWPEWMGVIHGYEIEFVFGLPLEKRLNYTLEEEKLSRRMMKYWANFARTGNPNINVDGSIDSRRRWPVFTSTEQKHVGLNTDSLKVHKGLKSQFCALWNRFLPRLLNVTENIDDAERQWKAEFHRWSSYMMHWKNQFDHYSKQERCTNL
Carbonic anhydrase 2 (Bos taurus), sequence (P00921 2-260 limits assumed): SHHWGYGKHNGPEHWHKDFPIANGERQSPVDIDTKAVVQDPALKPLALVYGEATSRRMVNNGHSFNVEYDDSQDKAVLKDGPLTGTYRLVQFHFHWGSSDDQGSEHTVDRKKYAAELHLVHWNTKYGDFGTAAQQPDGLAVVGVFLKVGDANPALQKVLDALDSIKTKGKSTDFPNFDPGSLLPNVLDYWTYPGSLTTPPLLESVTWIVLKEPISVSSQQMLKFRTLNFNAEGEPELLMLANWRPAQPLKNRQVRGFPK

Structure (SMILES) | Kiuc [1] [µM] | Ki (Cholinesterase) [µM] | IC50 (Acetylcholinesterase) [µM] | Ki (Acetylcholinesterase) [µM] | also measured
CC1(C)CC[C@]2(C(=O)OCC3CCCCC3)CC[C@]3(C)C(=CC[C@@H]4[C@@]5(C)C[C@@H](O)[C@H](O)C(C)(C)[C@@H]5CC[C@]43C)[C@@H]2C1 | 2.67 | > 14 | 3.87 | 10 | –
COC(=O)[C@]12CCC(C)(C)C[C@H]1C1=CC[C@@H]3[C@@]4(C)C[C@@H](O)[C@H](OS(N)(=O)=O)C(C)(C)[C@@H]4CC[C@@]3(C)[C@]1(C)CC2 | 38.6 | > 20 | 21.3 | 20.5 | –
CC1(C)CC[C@]2(C(=O)O)CC[C@]3(C)C(=CC[C@@H]4[C@@]5(C)C[C@H](OC(=O)CCl)[C@H](OC(=O)CCl)C(C)(C)[C@@H]5CC[C@]43C)[C@@H]2C1 | 9.36 | – | 6.6 | 6.85 | –
CC1(C)CC[C@]2(C(=O)OCCC#CCl)CC[C@]3(C)C(=CC[C@@H]4[C@@]5(C)C[C@@H](O)[C@H](O)C(C)(C)[C@@H]5CC[C@]43C)[C@@H]2C1 | 14.8 | > 6 | 6.57 | 5.71 | –
CCCOC(=O)[C@]12CCC(C)(C)C[C@H]1C1=CC[C@@H]3[C@@]4(C)C[C@@H](O)[C@H](O)C(C)(C)[C@@H]4CC[C@@]3(C)[C@]1(C)CC2 | 15.4 | > 6 | 8.76 | 16.9 | inhibition [2]: 56%; inhibition [3]: 0%; inhibition [4]: 0%; inhibition (Candida antarctica [5]): 0%
COc1ccc(COC(=O)[C@]23CCC(C)(C)C[C@H]2C2=CC[C@@H]4[C@@]5(C)C[C@@H](O)[C@H](O)C(C)(C)[C@@H]5CC[C@@]4(C)[C@]2(C)CC3)cc1 | 69.6 | > 100 | – | 6.49 | –
CC1(C)CC[C@]2(C(=O)OCCCO)CC[C@]3(C)C(=CC[C@@H]4[C@@]5(C)C[C@@H](O)[C@H](O)C(C)(C)[C@@H]5CC[C@]43C)[C@@H]2C1 | 13.7 | > 10 | 13.8 | 20.1 | –
CC1(C)CC[C@]2(C(=O)OCCCCl)CC[C@]3(C)C(=CC[C@@H]4[C@@]5(C)C[C@@H](O)[C@H](O)C(C)(C)[C@@H]5CC[C@]43C)[C@@H]2C1 | 3.45 | > 6 | 4.07 | 8.76 | –
CC1(C)CC[C@]2(C(=O)O)CC[C@]3(C)C(=CC[C@@H]4[C@@]5(C)C[C@@H](O)[C@H](O)C(C)(C)[C@@H]5CC[C@]43C)[C@@H]2C1 [MASLINIC ACID] | – | > 100 | – | > 100 | IC50 [6]: 16.6 µM
CC1(C)CC[C@]2(C(=O)OCc3ccc(Cl)cc3Cl)CC[C@]3(C)C(=CC[C@@H]4[C@@]5(C)C[C@@H](O)[C@H](O)C(C)(C)[C@@H]5CC[C@]43C)[C@@H]2C1 | 9.24 | > 6 | 4.63 | 2.03 | inhibition [2]: 43%; inhibition [3]: 0%; inhibition [4]: 0%; IC50 [6]: 17.3 µM; inhibition (Candida antarctica [5]): 0%
CCCCCCOC(=O)[C@]12CCC(C)(C)C[C@H]1C1=CC[C@@H]3[C@@]4(C)C[C@@H](O)[C@H](O)C(C)(C)[C@@H]4CC[C@@]3(C)[C@]1(C)CC2 | 5.11 | > 6 | 4.38 | 4.78 | inhibition [2]: 62%; inhibition [3]: 0%; inhibition [4]: 0%; inhibition (Candida antarctica [5]): 0%
CC1(C)CC[C@]2(C(N)=O)CC[C@]3(C)C(=CC[C@@H]4[C@@]5(C)C[C@@H](O)[C@H](O)C(C)(C)[C@@H]5CC[C@]43C)[C@@H]2C1 | – | 18.1 | – | > 20 | IC50 (Cholinesterase): 34.1 µM
COC(=O)[C@]12CCC(C)(C)C[C@H]1C1=CC[C@@H]3[C@@]4(C)C[C@@H](O)[C@H](O)C(C)(C)[C@@H]4CC[C@@]3(C)[C@]1(C)CC2 [MASLINIC ACID METHYL ESTER] | – | > 50 | – | > 50 | –
C#CCOC(=O)[C@]12CCC(C)(C)C[C@H]1C1=CC[C@@H]3[C@@]4(C)C[C@@H](O)[C@H](O)C(C)(C)[C@@H]4CC[C@@]3(C)[C@]1(C)CC2 | – | > 10 | – | > 10 | –
CC1(C)CC[C@]2(C(=O)OCc3ccc(Br)cc3)CC[C@]3(C)C(=CC[C@@H]4[C@@]5(C)C[C@@H](O)[C@H](O)C(C)(C)[C@@H]5CC[C@]43C)[C@@H]2C1 | – | > 20 | – | > 20 | –
CC1(C)CC[C@]2(C(=O)OCc3ccccc3)CC[C@]3(C)C(=CC[C@@H]4[C@@]5(C)C[C@@H](O)[C@H](O)C(C)(C)[C@@H]5CC[C@]43C)[C@@H]2C1 [BENZYL MASLINATE] | – | > 14 | – | > 14 | –
CC(=O)O[C@@H]1C[C@]2(C)[C@H]3CC=C4[C@@H]5CC(C)(C)CC[C@]5(C(=O)NCc5ccccc5)CC[C@@]4(C)[C@]3(C)CC[C@H]2C(C)(C)[C@H]1OC(C)=O | 39.4 | – | 29.4 | 16.2 | –
CC1(C)CC[C@]2(C(=O)OCCCBr)CC[C@]3(C)C(=CC[C@@H]4[C@@]5(C)C[C@@H](O)[C@H](O)C(C)(C)[C@@H]5CC[C@]43C)[C@@H]2C1 | 24.4 | > 80 | 31.2 | 34.9 | inhibition [7]: 16%; inhibition (Candida antarctica [8]): 18%; inhibition [9]: 1%; inhibition [10]: 39%
CCOC(=O)[C@]12CCC(C)(C)C[C@H]1C1=CC[C@@H]3[C@@]4(C)C[C@@H](O)[C@H](O)C(C)(C)[C@@H]4CC[C@@]3(C)[C@]1(C)CC2 | 4.67 | > 14 | 4.68 | 3.49 | –
C#CCCOC(=O)[C@]12CCC(C)(C)C[C@H]1C1=CC[C@@H]3[C@@]4(C)C[C@@H](O)[C@H](O)C(C)(C)[C@@H]4CC[C@@]3(C)[C@]1(C)CC2 | 32.5 | > 20 | 11.7 | 6.76 | –
CCNC(=O)[C@]12CCC(C)(C)C[C@H]1C1=CC[C@@H]3[C@@]4(C)C[C@@H](O)[C@H](O)C(C)(C)[C@@H]4CC[C@@]3(C)[C@]1(C)CC2 | – | > 20 | – | > 20 | –
CCNC(=O)[C@]12CCC(C)(C)C[C@H]1C1=CC[C@@H]3[C@@]4(C)C[C@@H](OC(C)=O)[C@H](OC(C)=O)C(C)(C)[C@@H]4CC[C@@]3(C)[C@]1(C)CC2 | – | > 14 | – | > 14 | –
C=CCCOC(=O)[C@]12CCC(C)(C)C[C@H]1C1=CC[C@@H]3[C@@]4(C)C[C@@H](O)[C@H](O)C(C)(C)[C@@H]4CC[C@@]3(C)[C@]1(C)CC2 | 11.5 | > 10 | 6.25 | 3.31 | –
CC1(C)CC[C@@]2(C(=O)OCc3ccc([N+](=O)[O-])cc3)CC[C@@]3(C)C(=CC[C@H]4[C@]5(C)C[C@H](O)[C@@H](O)C(C)(C)[C@H]5CC[C@@]43C)[C@H]2C1 (single isomer, unassigned) | 7.22 | > 4 | 7.41 | 6.14 | –
C=CCOC(=O)[C@]12CCC(C)(C)C[C@H]1C1=CC[C@@H]3[C@@]4(C)C[C@@H](O)[C@H](O)C(C)(C)[C@@H]4CC[C@@]3(C)[C@]1(C)CC2 | – | > 30 | – | > 30 | –
CC1(C)CC[C@]2(C(=O)OCCO)CC[C@]3(C)C(=CC[C@@H]4[C@@]5(C)C[C@@H](O)[C@H](O)C(C)(C)[C@@H]5CC[C@]43C)[C@@H]2C1 | – | > 100 | – | > 100 | –
CC1(C)CC[C@]2(C(=O)OCc3cccc(Cl)c3)CC[C@]3(C)C(=CC[C@@H]4[C@@]5(C)C[C@@H](O)[C@H](O)C(C)(C)[C@@H]5CC[C@]43C)[C@@H]2C1 | – | > 10 | – | > 10 | –
CC1(C)CC[C@]2(C(=O)OC/C=C\CCl)CC[C@]3(C)C(=CC[C@@H]4[C@@]5(C)C[C@@H](O)[C@H](O)C(C)(C)[C@@H]5CC[C@]43C)[C@@H]2C1 | 9.38 | > 80 | 17.6 | 22.5 | inhibition [7]: 7%; inhibition (Candida antarctica [8]): 0%; inhibition [9]: 1%; inhibition [10]: 79%
CC1(C)CC[C@]2(C(=O)O)CC[C@]3(C)C(=CC[C@@H]4[C@@]5(C)C[C@@H](OC(=O)CCl)[C@H](OC(=O)CCl)C(C)(C)[C@@H]5CC[C@]43C)[C@@H]2C1 | 19.8 | – | 15.1 | 13.1 | –
